Measured values pooled from the literature.
Compare with care: the assays were run in different laboratories.
Target: Serine/threonine-protein kinase SIK3 (SIK3, Homo sapiens, UniProt Q9Y2K2)

Structure (SMILES)	test	conditions	remaining binding [%]
O=C(Nc1c[nH]nc1C(=O)NC1CCNCC1)c1cc(F)cc(F)c1	binding, competition with immobilised ligand	1 µM	66
C[C@H]1CCN(c2nccc(-c3cnn4ncccc34)n2)C1	binding	1 µM	66
FC(F)(F)Oc1cccc(-c2cnc3ccc(-c4ccncc4)nn23)c1	cell-free assay, competition with immobilised ligand	5 µM	66
CNC(=O)[C@@H]1CC[C@@H](n2c(-c3ccc4cnccc4c3)nc3ccc(C(=O)NCc4cccc(C(N)=O)c4)cc32)C1	binding, competition with immobilised ligand	1 µM	88
CN(C)c1ncc(F)c(-c2cnn3ncccc23)n1	binding	1 µM	87
C[C@H](c1ccc(F)cc1)N(Cc1cccc(C(=O)O)c1)C(=O)c1cnc2ccccc2c1	cell-free assay, competition with immobilised ligand	1 µM	80
O=C(c1ccc(Nc2nccc(-c3cc4ccccc4s3)n2)cc1)N1CCC(N2CCCC2)CC1	binding, competition with immobilised ligand	1 µM	65
CN(C)C(=O)Cn1cc(-c2nc(C3(c4ccc(-c5cnc(N)nc5)cc4)CC3)no2)cn1	cell-free assay, competition with immobilised ligand	1 µM	100
O=C(c1ccc(Nc2ncc(Cl)c(-c3cc4ccccc4s3)n2)cc1)N1CCC(N2CCCC2)CC1	binding, competition with immobilised ligand	1 µM	98
N[C@H]1CCN(c2nccc(-c3cnn4ncccc34)n2)C1	binding	1 µM	100
NS(=O)(=O)c1cc(NC(=O)Cc2ccccc2)ccc1Oc1cccc(Cl)c1	cell-free assay, competition with immobilised ligand	1 µM	87
COc1cnc(Nc2cccc(S(N)(=O)=O)c2)nc1N1CCN(c2ccccc2)C(=O)C1	binding, competition with immobilised ligand	1 µM	90
CC(=O)Nc1c(C(C)=O)c(=O)n(C)c2nc(-c3ccc(Cl)cc3Cl)c(-c3ccc(Cl)cc3)cc12	cell-free assay, competition with immobilised ligand	1 µM	100
CC1CCCN1c1nccc(-c2cnn3ncccc23)n1 (centres unmarked)	binding	1 µM	94
Cc1cc(C)c(-n2ccn3nc(-c4cccnc4)cc23)cc1NC(=O)c1cc(C#N)cc(S(F)(F)(F)(F)F)c1	cell-free assay, competition with immobilised ligand	0.1 µM	75.3
COc1ccnn2ncc(-c3ccnc(N(C)C)n3)c12	binding	1 µM	78
O=C(NCCCC1CCCCC1)c1ccc(CNC(=O)c2cnn(-c3ccccc3)c2C(F)(F)F)cc1	cell-free assay, competition with immobilised ligand	0.1 µM	76
Cc1cnc(Nc2ccc(C(=O)N3CCC(N4CCCC4)CC3)cc2)nc1-c1cc2ccccc2s1	binding, competition with immobilised ligand	1 µM	61
c1cnn2ncc(-c3ccnc(N4CCC45COC5)n3)c2c1	binding	1 µM	70
c1cncc(-c2cccc(Nc3nccc(NC4CCCCC4)n3)c2)c1	binding, competition with immobilised ligand	10 µM	83
